The target of data set [1] is T1, Muscarinic acetylcholine receptor M4 (Homo sapiens) (UniProt P08173).
T1 sequence (whole entry): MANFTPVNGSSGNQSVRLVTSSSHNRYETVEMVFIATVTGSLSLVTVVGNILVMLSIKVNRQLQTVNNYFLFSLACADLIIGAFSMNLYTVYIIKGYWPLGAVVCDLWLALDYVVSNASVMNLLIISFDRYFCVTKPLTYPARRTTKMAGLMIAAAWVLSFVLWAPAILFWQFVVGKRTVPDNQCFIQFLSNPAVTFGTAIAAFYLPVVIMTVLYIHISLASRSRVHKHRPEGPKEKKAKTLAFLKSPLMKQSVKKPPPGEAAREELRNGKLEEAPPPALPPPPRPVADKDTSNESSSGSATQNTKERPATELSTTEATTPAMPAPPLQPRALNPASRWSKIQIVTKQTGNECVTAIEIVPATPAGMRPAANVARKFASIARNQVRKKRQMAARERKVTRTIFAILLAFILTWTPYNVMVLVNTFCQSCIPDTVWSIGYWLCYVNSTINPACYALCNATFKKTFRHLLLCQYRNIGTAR
As to the kind of experiment: Inhibition of muscarinergic M4 receptor (unknown origin) at 10 uM relative to control.

Data set [2] addresses Translocator protein (Homo sapiens) (UniProt P30536). As to the kind of experiment: Inhibition of PBR (unknown origin) at 10 uM relative to control.
In data set [3] the target is T2, Alpha-2B adrenergic receptor (Homo sapiens) (UniProt P18089).
T2 sequence (whole entry): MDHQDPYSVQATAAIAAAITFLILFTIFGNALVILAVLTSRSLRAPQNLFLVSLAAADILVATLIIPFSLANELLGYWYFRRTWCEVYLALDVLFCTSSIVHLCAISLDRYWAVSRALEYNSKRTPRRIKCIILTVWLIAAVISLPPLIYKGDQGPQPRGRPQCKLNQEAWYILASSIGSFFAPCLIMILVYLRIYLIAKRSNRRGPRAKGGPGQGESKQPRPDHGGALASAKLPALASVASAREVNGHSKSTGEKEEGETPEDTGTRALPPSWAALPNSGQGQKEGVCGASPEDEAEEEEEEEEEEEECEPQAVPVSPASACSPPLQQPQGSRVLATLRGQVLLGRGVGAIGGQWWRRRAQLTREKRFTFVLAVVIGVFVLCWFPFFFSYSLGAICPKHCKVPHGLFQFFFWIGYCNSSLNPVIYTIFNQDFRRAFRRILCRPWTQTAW
As to the kind of experiment: Inhibition of adrenergic alpha-2B receptor (unknown origin) at 10 uM relative to control.

The target in data set [4] is D(1B) dopamine receptor (Homo sapiens) (UniProt P21918). As to the kind of experiment: Inhibition of dopaminergic D5 receptor (unknown origin) at 10 uM relative to control.
Chain of D(1B) dopamine receptor (Homo sapiens) (P21918 whole entry): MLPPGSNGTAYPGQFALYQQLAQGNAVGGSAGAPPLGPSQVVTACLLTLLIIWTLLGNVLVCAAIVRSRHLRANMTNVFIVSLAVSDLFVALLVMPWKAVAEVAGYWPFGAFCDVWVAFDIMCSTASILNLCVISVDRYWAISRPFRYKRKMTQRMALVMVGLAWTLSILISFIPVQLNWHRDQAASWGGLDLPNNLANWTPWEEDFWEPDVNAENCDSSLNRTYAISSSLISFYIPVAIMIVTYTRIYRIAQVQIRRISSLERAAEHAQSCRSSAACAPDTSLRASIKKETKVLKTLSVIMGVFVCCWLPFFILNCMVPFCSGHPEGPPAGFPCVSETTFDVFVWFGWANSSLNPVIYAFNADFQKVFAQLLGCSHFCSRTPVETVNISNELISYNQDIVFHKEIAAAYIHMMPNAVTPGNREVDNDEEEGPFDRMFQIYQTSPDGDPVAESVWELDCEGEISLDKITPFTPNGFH
The target of data set [5] is 5-hydroxytryptamine receptor 6 (Homo sapiens) (UniProt P50406). As to the kind of experiment: Inhibition of 5-HT6 receptor (unknown origin) at 10 uM relative to control.
The target of data set [6] is Sodium-dependent serotonin transporter (Homo sapiens) (UniProt P31645). As to the kind of experiment: Inhibition of SERT (unknown origin) at 10 uM relative to control.
Chain of Sodium-dependent serotonin transporter (Homo sapiens) (P31645 whole entry, looked up): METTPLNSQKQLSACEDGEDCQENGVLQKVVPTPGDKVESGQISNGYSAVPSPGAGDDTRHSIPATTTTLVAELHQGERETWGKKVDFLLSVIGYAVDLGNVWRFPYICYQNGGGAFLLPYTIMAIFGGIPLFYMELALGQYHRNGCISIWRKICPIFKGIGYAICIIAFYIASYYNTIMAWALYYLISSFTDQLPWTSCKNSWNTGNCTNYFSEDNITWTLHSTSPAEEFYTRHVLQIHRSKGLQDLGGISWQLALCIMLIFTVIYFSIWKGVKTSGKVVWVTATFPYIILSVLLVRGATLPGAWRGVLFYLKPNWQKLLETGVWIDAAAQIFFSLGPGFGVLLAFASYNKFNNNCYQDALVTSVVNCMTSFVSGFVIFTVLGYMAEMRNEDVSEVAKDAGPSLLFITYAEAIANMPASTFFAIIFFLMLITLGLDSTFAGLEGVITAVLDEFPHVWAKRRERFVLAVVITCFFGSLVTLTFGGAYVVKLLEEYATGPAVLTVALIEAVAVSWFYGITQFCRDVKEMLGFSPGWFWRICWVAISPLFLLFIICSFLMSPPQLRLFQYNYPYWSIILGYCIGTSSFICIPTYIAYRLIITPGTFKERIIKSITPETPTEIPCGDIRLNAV
In data set [7] the target is 5-hydroxytryptamine receptor 2B (Homo sapiens) (UniProt P41595). As to the kind of experiment: Inhibition of 5-HT2B receptor (unknown origin) at 10 uM relative to control.
Chain of 5-hydroxytryptamine receptor 2B (Homo sapiens) (P41595 whole entry): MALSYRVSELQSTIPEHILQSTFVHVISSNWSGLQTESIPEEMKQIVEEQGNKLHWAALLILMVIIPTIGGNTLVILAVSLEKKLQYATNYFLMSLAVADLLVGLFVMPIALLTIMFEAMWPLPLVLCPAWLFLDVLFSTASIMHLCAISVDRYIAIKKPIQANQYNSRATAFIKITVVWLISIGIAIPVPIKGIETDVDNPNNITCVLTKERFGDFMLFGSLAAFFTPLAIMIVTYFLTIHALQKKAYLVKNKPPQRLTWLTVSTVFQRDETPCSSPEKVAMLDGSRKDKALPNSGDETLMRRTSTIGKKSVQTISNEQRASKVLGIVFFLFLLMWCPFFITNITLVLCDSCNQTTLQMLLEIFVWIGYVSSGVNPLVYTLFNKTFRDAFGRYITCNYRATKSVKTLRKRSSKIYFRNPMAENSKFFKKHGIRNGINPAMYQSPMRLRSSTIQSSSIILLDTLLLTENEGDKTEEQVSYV
The next data set is filed under the species Homo sapiens. As to the kind of experiment: Inhibition of sigma-2 receptor (unknown origin) at 10 uM relative to control.
The target of data set [8] is 5-hydroxytryptamine receptor 1D (Homo sapiens) (UniProt P28221). As to the kind of experiment: Inhibition of 5-HT1D receptor (unknown origin) at 10 uM relative to control.
Chain of 5-hydroxytryptamine receptor 1D (Homo sapiens) (P28221 whole entry): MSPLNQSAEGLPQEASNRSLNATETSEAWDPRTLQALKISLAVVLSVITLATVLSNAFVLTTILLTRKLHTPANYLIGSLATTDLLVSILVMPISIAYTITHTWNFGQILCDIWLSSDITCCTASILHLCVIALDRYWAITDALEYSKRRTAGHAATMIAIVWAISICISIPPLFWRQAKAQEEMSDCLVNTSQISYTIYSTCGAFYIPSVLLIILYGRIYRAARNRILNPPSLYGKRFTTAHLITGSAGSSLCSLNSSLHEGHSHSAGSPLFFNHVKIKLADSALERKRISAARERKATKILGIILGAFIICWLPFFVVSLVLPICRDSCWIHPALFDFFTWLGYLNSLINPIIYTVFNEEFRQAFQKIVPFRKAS
A short description of data set [9]: Toxicity in ip dosed albino Sprague-Dawley rat assessed as behavioral changes measured at 0.25 to 4 hrs. In kind it is organism-based. Particulars: in vivo. The gist of the method:
(§1)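 Male albino Sprague-Dawley rats given compound intraperitoneally or orally (NINDS ASP); neurological impairment judged from behavioral toxicity effects. Preset screening doses (e.g., 30 mg/kg); for adequately active compounds, TD50 (mg/kg, 95% confidence intervals) derived from dose–effect data at time of peak effect.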

Data set [10] has as its target Kappa-type opioid receptor (Homo sapiens) (UniProt P41145). Description: Inhibition of kappa opioid receptor (unknown origin) at 10 uM relative to control.
Data set [11] has as its target Histamine H2 receptor (Homo sapiens) (UniProt P25021). As to the kind of experiment: Inhibition of histamine H2 receptor (unknown origin) at 10 uM relative to control.
Data set [12] deals with Sodium-dependent dopamine transporter (Homo sapiens) (UniProt Q01959). Description: Inhibition of DAT (unknown origin) at 10 uM relative to control.
Chain of Sodium-dependent dopamine transporter (Homo sapiens) (Q01959 whole entry): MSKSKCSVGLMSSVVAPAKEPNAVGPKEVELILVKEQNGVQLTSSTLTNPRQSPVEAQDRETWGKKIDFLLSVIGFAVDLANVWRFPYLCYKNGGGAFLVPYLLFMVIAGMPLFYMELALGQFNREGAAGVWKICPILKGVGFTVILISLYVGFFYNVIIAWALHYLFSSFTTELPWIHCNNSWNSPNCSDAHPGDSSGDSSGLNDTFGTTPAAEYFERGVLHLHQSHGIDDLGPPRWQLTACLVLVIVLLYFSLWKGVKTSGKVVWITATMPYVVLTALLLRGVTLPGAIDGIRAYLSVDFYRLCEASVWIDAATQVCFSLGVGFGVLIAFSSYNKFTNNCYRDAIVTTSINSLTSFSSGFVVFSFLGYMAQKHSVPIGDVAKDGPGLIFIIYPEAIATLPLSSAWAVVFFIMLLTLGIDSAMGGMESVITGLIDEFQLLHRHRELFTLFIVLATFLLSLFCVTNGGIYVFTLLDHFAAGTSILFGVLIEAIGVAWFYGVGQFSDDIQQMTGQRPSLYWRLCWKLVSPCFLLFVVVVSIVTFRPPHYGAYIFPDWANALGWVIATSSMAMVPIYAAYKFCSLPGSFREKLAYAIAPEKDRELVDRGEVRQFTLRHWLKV
Data set [13] deals with 5-hydroxytryptamine receptor 2A (Homo sapiens) (UniProt P28223). As to the kind of experiment: Inhibition of 5-HT2A receptor (unknown origin) at 10 uM relative to control.
Chain of 5-hydroxytryptamine receptor 2A (Homo sapiens) (P28223 whole entry): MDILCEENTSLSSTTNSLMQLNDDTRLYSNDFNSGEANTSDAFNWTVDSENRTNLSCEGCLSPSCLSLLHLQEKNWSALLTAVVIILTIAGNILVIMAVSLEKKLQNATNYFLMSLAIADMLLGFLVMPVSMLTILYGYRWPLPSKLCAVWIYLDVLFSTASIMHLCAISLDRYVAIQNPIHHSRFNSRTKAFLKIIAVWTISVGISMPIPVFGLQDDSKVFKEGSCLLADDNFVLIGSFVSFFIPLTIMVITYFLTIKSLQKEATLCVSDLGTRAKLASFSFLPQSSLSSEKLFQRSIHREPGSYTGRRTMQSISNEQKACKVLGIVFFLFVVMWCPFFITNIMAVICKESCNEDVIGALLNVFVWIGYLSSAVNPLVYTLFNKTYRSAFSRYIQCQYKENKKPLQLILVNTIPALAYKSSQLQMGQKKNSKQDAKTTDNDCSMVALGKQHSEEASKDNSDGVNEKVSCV
The test system of a further data set is Rattus norvegicus. Description: Anticonvulsant activity in po dosed albino Sprague-Dawley rat assessed as protection against maximal electroshock-induced seizures measured at 0.25 to 4 hrs. It counts as functional. The essentials:
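Screened under the NINDS ASP in male albino Carworth Farms No. 1 mice (ip) or male albino Sprague-Dawley rats (ip or po), using MES, 6 Hz (32 mA) and subcutaneous pentylenetetrazol seizure tests. Initial qualitative tests used preset doses (e.g., 30, 50, 100 mg/kg). ED50 values with 95% confidence intervals came from dose–response data collected at the time of peak effect.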

For data set [14], the target named is Sigma non-opioid intracellular receptor 1 (Homo sapiens) (UniProt Q99720). As to the kind of experiment: Inhibition of sigma-1 receptor (unknown origin) at 10 uM relative to control.
Chain of Sigma non-opioid intracellular receptor 1 (Homo sapiens) (Q99720 whole entry): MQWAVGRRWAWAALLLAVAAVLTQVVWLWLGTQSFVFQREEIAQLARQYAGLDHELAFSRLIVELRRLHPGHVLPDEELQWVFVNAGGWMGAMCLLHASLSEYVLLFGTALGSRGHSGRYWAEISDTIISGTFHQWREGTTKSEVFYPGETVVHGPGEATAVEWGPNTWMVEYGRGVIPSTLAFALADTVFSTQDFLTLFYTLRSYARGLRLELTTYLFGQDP
Data set [15] concerns the target T3, 5-hydroxytryptamine receptor 2C (Homo sapiens) (UniProt P28335).
T3 sequence (whole entry): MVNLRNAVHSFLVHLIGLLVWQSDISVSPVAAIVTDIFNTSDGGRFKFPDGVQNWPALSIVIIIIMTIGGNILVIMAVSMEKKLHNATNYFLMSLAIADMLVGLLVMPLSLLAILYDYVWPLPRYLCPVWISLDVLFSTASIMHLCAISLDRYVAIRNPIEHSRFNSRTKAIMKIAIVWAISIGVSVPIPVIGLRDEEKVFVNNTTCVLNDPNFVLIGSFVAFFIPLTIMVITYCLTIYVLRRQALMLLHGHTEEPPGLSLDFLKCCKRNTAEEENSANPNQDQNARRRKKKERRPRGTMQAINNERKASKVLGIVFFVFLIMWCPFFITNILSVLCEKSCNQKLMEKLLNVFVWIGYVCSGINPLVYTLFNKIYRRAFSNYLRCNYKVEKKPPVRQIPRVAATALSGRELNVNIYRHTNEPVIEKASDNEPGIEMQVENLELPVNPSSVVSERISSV
As to the kind of experiment: Inhibition of 5-HT2C receptor (unknown origin) at 10 uM relative to control.

Data set [16] addresses D(1A) dopamine receptor (Homo sapiens) (UniProt P21728). Description: Inhibition of dopaminergic D1 receptor (unknown origin) at 10 uM relative to control.
Data set [17] can be described thus: Toxicity in po dosed albino Sprague-Dawley rat assessed as behavioral changes measured at 0.25 to 4 hrs. It counts as organism-based. Particulars: in vivo. The essentials: as §1

In ChEMBL document CHEMBL3091364, “Benzyloxybenzylammonium chlorides: Simple amine salts that display anticonvulsant activity” (Bioorg Med Chem, 2013) one finds inhibition, TD50 and ED50 data, which are given here for two compounds.

Chain of Translocator protein (Homo sapiens) (P30536 whole entry): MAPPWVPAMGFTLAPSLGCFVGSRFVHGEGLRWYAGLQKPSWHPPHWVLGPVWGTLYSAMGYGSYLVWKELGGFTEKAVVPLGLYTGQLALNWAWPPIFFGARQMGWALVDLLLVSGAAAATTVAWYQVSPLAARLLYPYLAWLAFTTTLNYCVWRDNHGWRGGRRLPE
Chain of Histamine H2 receptor (Homo sapiens) (P25021 whole entry): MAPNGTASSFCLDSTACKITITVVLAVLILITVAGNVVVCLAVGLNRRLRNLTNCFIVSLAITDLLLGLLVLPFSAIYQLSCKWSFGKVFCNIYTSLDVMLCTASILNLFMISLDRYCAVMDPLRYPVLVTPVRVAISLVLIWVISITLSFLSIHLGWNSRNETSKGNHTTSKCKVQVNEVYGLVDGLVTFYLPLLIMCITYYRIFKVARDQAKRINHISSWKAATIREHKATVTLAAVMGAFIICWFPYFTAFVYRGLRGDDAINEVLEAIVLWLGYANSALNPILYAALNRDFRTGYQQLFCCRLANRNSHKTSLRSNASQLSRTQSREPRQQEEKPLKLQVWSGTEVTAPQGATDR
Chain of Kappa-type opioid receptor (Homo sapiens) (P41145 whole entry): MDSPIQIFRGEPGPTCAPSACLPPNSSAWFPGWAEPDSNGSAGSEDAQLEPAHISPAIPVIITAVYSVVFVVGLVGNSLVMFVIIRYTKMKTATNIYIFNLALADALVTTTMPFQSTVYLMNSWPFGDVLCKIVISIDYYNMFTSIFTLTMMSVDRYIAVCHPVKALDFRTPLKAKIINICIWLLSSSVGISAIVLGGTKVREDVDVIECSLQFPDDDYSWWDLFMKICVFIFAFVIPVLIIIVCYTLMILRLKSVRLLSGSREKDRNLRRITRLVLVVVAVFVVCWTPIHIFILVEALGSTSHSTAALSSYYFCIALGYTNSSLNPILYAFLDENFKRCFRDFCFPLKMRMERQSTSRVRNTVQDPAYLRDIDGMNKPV
Chain of D(1A) dopamine receptor (Homo sapiens) (P21728 whole entry): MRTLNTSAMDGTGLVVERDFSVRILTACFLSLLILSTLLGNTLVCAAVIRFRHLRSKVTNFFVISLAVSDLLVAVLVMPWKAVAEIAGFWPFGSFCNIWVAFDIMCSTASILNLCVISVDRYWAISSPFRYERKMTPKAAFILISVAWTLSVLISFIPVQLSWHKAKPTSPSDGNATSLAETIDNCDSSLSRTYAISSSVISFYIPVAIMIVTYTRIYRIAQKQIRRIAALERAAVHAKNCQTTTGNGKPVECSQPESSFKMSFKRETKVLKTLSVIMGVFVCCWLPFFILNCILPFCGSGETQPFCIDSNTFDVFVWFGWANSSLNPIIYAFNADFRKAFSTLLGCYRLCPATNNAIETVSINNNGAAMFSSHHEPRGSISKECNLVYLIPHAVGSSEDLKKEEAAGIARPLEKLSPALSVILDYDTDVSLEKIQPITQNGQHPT

As for `Cl.NCc1ccc(OCc2ccc(Cl)cc2)cc1`, the inhibition in data set [1] was found to be 3.5%; in [2], 12%; in data set [3] it was 51.6%; in data set [4], 6.4%; in [5], 50.5%; in [6], 53.8%. The inhibition in [7] is 40.6%; in the data set filed under Homo sapiens, 79.2%; in [8], 1.6%; in data set [10] it was 16.6%; in [11], 16.8%; in [12] it was 75.7%. The inhibition in [13] came out at 92.6%; in data set [14] it was 90.6%; in [15], 13.2%; in data set [16], 7.6%. The TD50 in data set [9] and in data set [17] was greater than 30 mg/kg in each case. Besides, the ED50 in the data set on Rattus norvegicus is greater than 30 mg/kg.

As to `Cl.NCc1ccc(OCc2ccc(OC(F)(F)F)cc2)cc1`, the inhibition in data set [1] was -4.7%; in data set [2], 5.6%; in data set [3] it was 49.9%; in data set [4], 3.5%; in data set [5], 8.9%; in data set [6], 10.6%. The inhibition was 34.4% in data set [7]; 86.4% in the data set listed under Homo sapiens; 4.9% in data set [8]; 2.6% in data set [10]; -2.7% in [11]; 70.5% in data set [12]. Further, the inhibition in data set [13] is 94.7%; in data set [14] it was 91.1%; in data set [15], 4.2%; in data set [16], -9.4%. The TD50 is greater than 50 mg/kg in data set [9] and greater than 30 mg/kg in data set [17]. The ED50 in the data set on Rattus norvegicus is greater than 30 mg/kg.

What is called inhibition is the change of the read-out against control, counted positive when it falls. Usually TD50 stands for the 50% point of the dose-response relation for the toxic effect studied. What is called ED50 is the midpoint of the dose-response relation.
